Test results reported in ChEMBL document CHEMBL3259616, “New Ianthelliformisamine derivatives as antibiotic enhancers against resistant Gram-negative bacteria” (J Med Chem, 2014).
≈ marks a conversion by molar mass, not a printed value. Calls of active or inactive are those of the source. The calls are words filed in the database; no cut-off is given here.

Legend:
[1] = test system: Klebsiella aerogenes; assay: Antibacterial activity against Enterobacter aerogenes EA289 assessed as inhibition of visible growth after 18 hrs incubation by standard broth dilution method; assay type: functional; settings: EA289, 18 h
Method in brief: (§1)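 Broth microdilution per CA-SFM: inoculum 10^5 CFU in 200 μL Mueller–Hinton broth with 2-fold serial dilutions of compound; MIC = lowest concentration with no visible growth after 18 h at 37 °C. Independently repeated at least three times. Strains kept at −80 °C in 15% glycerol and grown routinely in MH broth at 37 °C.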

[2] = test system: Staphylococcus aureus; assay: Antibacterial activity against Staphylococcus aureus DSM799 assessed as inhibition of visible growth after 18 hrs incubation by standard broth dilution method; assay type: functional; settings: DSM799, 18 h; method in brief: as §1
[3] = test system: Pseudomonas aeruginosa; assay: Antibacterial activity against Pseudomonas aeruginosa PAO1 assessed as inhibition of visible growth after 18 hrs incubation by standard broth dilution method; assay type: functional; settings: PAO1, 18 h; method in brief: as §1
[4] = test system: Klebsiella pneumoniae; assay: Antibacterial activity against Klebsiella pneumoniae KPC2 ST258 assessed as inhibition of visible growth after 18 hrs incubation by standard broth dilution method; assay type: functional; settings: KPC2, 18 h; method in brief: as §1
[5] = test system: Klebsiella aerogenes; assay: Inhibition of multidrug resistance efflux pump in Enterobacter aerogenes EA289 assessed as dose required to restore 2 ug/ml doxycycline-induced inhibition of visible growth after 18 hrs by standard broth dilution method
Method in brief: (§2)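 Broth microdilution in MH broth, inoculum 10^5 CFU in 200 μL, 2-fold serial dilutions of derivative with fixed antibiotic (2 μg/mL). Lowest derivative concentration giving complete inhibition of visible growth after 18 h at 37 °C recorded. Antibiotics dissolved in DMSO. Independently repeated at least three times.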

[6] = test system: Pseudomonas aeruginosa PAO1; assay: Inhibition of multidrug resistance efflux pump in Pseudomonas aeruginosa PAO1 assessed as dose required to restore 2 ug/ml doxycycline-induced inhibition of visible growth after 18 hrs by standard broth dilution method; method in brief: as §2
[7] = test system: Klebsiella pneumoniae; assay: Inhibition of multidrug resistance efflux pump in Klebsiella pneumoniae KPC2 ST258 assessed as dose required to restore 2 ug/ml doxycycline-induced inhibition of visible growth after 18 hrs by standard broth dilution method
Method in brief: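 Broth microdilution in Mueller-Hinton broth, CA-SFM recommendations. Inoculum 10^5 CFU in 200 μL containing 2-fold serial dilutions of derivative plus doxycycline at 2 μg/mL, 37 °C for 18 h. Antibiotics dissolved in DMSO, up to 5% v/v. Repeated independently at least three times.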

[8] = test system: Pseudomonas aeruginosa PAO1; assay: Inhibition of multidrug resistance efflux pump in Pseudomonas aeruginosa PAO1 assessed as dose required to restore 2 ug/ml chloramphenicol-induced inhibition of visible growth after 18 hrs by standard broth dilution method; method in brief: as §2
[9] = test system: Pseudomonas aeruginosa PAO1; assay: Inhibition of multidrug resistance efflux pump in Pseudomonas aeruginosa PAO1 assessed as dose required to restore 2 ug/ml cefepime-induced inhibition of visible growth after 18 hrs by standard broth dilution method; method in brief: as §2
[10] = Cytotoxicity against CHOK1 cells assessed as decrease in cell viability after 24 hrs by WST-1 assay; assay type: cell-based; settings: Cricetulus griseus, CHO-K1, 24 h
Method in brief: (§3)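 CHO-K1 (McCoy's 5A) and human fibroblasts (DMEM), both with 10% bovine calf serum, 2 mM glutamine, penicillin/streptomycin, 37 °C, 5% CO2. Seeded, left overnight, then exposed to various compound concentrations in triplicate for 24 h at 37 °C. Washed three times in PBS, 30 min in PBS with 10% WST-1, A450. Viability as % of medium-only control; IC50 by nonlinear regression.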

[11] = Cytotoxicity against human fibroblasts assessed as decrease in cell viability after 24 hrs by WST-1 assay; assay type: cell-based; settings: Fibroblast; method in brief: as §3
[12] = test system: Pseudomonas aeruginosa; assay: Disruption of outermembrane in Pseudomonas aeruginosa PAO1 assessed as ATP efflux at 2 mM by bioluminescence method; assay type: functional
Method in brief: (§4)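 After 5 min an aliquot was vortexed, luciferin–luciferase added and luminescence read for 5 s. ATP quantified with an internal standard; maximal release set with 0.02% […].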

[13] = test system: Pseudomonas aeruginosa; assay: Disruption of outermembrane in Pseudomonas aeruginosa PAO1 assessed as ATP efflux at 2 to 200 uM by bioluminescence method in presence of 2 to 50 ug/ml doxycycline; assay type: functional, organism-based; method in brief: as §4
[14] = test system: Pseudomonas aeruginosa; assay: Disruption of outermembrane in Pseudomonas aeruginosa PAO1 assessed as ATP efflux at 2 to 200 uM by bioluminescence method; assay type: functional, organism-based; method in brief: as §4
[15] = test system: Pseudomonas aeruginosa; assay: Disruption of outermembrane in Pseudomonas aeruginosa PAO1 assessed as rate of nitrocefin hydrolysis at 500 uM spectrophotometrically; assay type: functional, organism-based
Method in brief: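 PAO1 grown in MH broth at 37 °C to OD600 0.5; then room temperature. Cells centrifuged and washed once in 20 mM potassium phosphate pH 7.2 with 1 mM MgCl2, then exposed to compound. Nitrocefin added to final 50 μg/mL as periplasmic β-lactamase substrate; hydrolysis followed as rising absorbance at 490 nm against untreated control.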

[16] = test system: Pseudomonas aeruginosa PAO1; assay: Inhibition of multidrug resistance efflux pump in Pseudomonas aeruginosa PAO1 assessed as depolarization by spectrofluorometry
Method in brief: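 PAO1 grown 24 h at 37 °C in MH broth, washed twice in buffered 250 mM sucrose with 5 mM MgSO4. Loaded with 3 μM 3,3-diethylthiodicarbocyanine iodide for 1 h at 37 °C, then derivative added at various concentrations. Fluorescence read at 0–21 min intervals. Maximum taken as 3 μM dye alone in buffer.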

SMILES | MIC [1] [µM] | MIC [2] [µM] | MIC [3] [µM] | MIC [4] [µM] | Activity [5] [µM] | Activity [6] [µM] | inhibition [6] | Activity [7] [µM] | Activity [8] [µM] | Activity [9] [µM] | IC50 [10] [µM] | IC50 [11] [µM] | Activity [12] [%] | inhibition [13] | inhibition [14] | inhibition [15] | inhibition [16]
COc1c(Br)cc(/C=C/C(=O)NCCCNCCCCN)cc1Br.Cl.Cl | 100 | > 200 | > 200 | > 200 | 25 | 12.5 | Dose-dependent effect | 3.12 | 200 | 0.8 | 1660 | 129 |  |  |  |  | 
COc1c(Br)cc(/C=C/C(=O)NCCCN(CCCN)CCCN)cc1Br | > 200 | 50 (≈ 25.3 µg/mL) | 100 (≈ 50.6 µg/mL) | > 200 | 6.25 | 3.12 | Dose-dependent effect | 3.12 | 100 | 0.4 | 846 | 345 | <16 | inactive | inactive | inactive | Dose-dependent effect
COc1c(Br)cc(/C=C/C(=O)NCCCNCCCNCCCNC(=O)/C=C/c2cc(Br)c(OC)c(Br)c2)cc1Br | 100 (≈ 82.4 µg/mL) | 12.5 (≈ 10.3 µg/mL) | 25 (≈ 20.6 µg/mL) | 12.5 (≈ 10.3 µg/mL) | 12.5 | 3.12 | Dose-dependent effect | 12.5 | 12.5 | 1.6 | 663 | 237 |  |  |  |  | 
COc1c(Br)cc(/C=C/C(=O)NCCCNCCCCNCCCN)cc1Br [IANTHELLIFORMISAMINE A] | > 200 | 200 (≈ 104 µg/mL) | 200 (≈ 104 µg/mL) | > 200 | > 100 | 12.5 | Dose-dependent effect | >100 |  |  |  |  |  |  |  |  | 
COc1c(Br)cc(/C=C/C(=O)NCCCOCCCCOCCCN)cc1Br | > 200 | > 200 | > 200 | > 200 | > 100 | > 100 | Dose-dependent effect | >100 |  |  |  |  |  |  |  |  | 
C[C@H]1c2cccc(O)c2C(=O)C2=C(O)[C@]3(O)C(=O)C(C(N)=O)=C(O)[C@@H](N(C)C)[C@@H]3[C@@H](O)[C@@H]21 [DOXYCYCLINE] | 56 (≈ 24.9 µg/mL) | < 3 | 112 (≈ 49.8 µg/mL) |  |  |  |  |  |  |  |  |  |  |  |  |  | 
COc1c(Br)cc(/C=C/C(=O)NCCCN)cc1Br | > 200 | > 200 | 100 (≈ 39.2 µg/mL) | > 200 | > 100 | 100 | Dose-dependent effect | 100 |  |  |  |  |  |  |  |  | 
COc1c(Br)cc(/C=C/C(=O)NCCCN2CCCC2)cc1Br | > 200 | > 200 | > 200 | > 200 | > 100 | 25 | Dose-dependent effect | >100 |  |  |  |  |  |  |  |  | 
O=C(N[C@H](CO)[C@H](O)c1ccc([N+](=O)[O-])cc1)C(Cl)Cl [CHLORAMPHENICOL] | > 200 |  | > 200 |  |  |  |  |  |  |  |  |  |  |  |  |  | 
COc1c(Br)cc(/C=C/C(=O)NCCCN(C)CCCN)cc1Br | > 200 | > 200 | 200 (≈ 92.6 µg/mL) | > 200 |  |  |  |  |  |  | 174 | 24 |  |  |  |  | 
COc1c(Br)cc(/C=C/C(=O)NCCCCN)cc1Br | > 200 | > 200 | > 200 | > 200 | > 100 | > 100 | Dose-dependent effect | >100 |  |  |  |  |  |  |  |  | 
COc1c(Br)cc(/C=C/C(=O)NCCCCNCCCN)cc1Br.Cl.Cl | > 200 | 200 | 200 | > 200 | 6.25 | 3.12 | Dose-dependent effect | 3.12 | 100 | 3.12 | 108 | 33 |  |  |  |  | 
CO/N=C(\C(=O)N[C@@H]1C(=O)N2C(C(=O)[O-])=C(C[N+]3(C)CCCC3)CS[C@H]12)c1csc(N)n1 [CEFEPIME] | 52 (≈ 25 µg/mL) |  | 26 (≈ 12.5 µg/mL) |  |  |  |  |  |  |  |  |  |  |  |  |  | 
COc1c(Br)cc(/C=C/C(=O)NCCN)cc1Br | > 200 | > 200 | > 200 | > 200 | > 100 | > 100 | Dose-dependent effect | 50 |  |  |  |  |  |  |  |  | 
COc1c(Br)cc(/C=C/C(=O)NCCCCCN)cc1Br | > 200 | > 200 | > 200 | > 200 | > 100 | > 100 | Dose-dependent effect | 6.25 |  |  |  |  |  |  |  |  | 
COc1c(Br)cc(/C=C/C(=O)NCCNCCNCCN)cc1Br | > 200 | > 200 | > 200 | > 200 | > 100 | > 100 | Dose-dependent effect | >100 |  |  |  |  |  |  |  |  | 
COc1c(Br)cc(/C=C/C(=O)NCCCN2CCOCC2)cc1Br | > 200 | > 200 | > 200 | > 200 | > 100 | > 100 | Dose-dependent effect | >100 |  |  |  |  |  |  |  |  | 
COc1c(Br)cc(/C=C/C(=O)NCCNCCNCCNCCN)cc1Br | 200 (≈ 101 µg/mL) | 50 (≈ 25.4 µg/mL) | 100 (≈ 50.7 µg/mL) | > 200 | 12.5 | 6.25 | Dose-dependent effect | 3.12 | 100 | 6.25 | 573 | 237 |  |  |  |  | 
COc1c(Br)cc(/C=C/C(=O)NCCCN2CCN(CCCN)CC2)cc1Br | > 200 | 6.25 (≈ 3.24 µg/mL) | > 200 | > 200 | > 100 |  |  | >100 |  |  |  |  |  |  |  |  | 
